Drawing on ChEMBL document CHEMBL1955783, “Identification and optimization of small molecule antagonists of vasoactive intestinal peptide receptor-1 (VIPR1)” (Bioorg Med Chem Lett, 2012), this text covers Activity and IC50 for 31 molecules.

Calls of active or inactive are those of the source. The rule behind the calls is not given here. Bounds are passed on as bounds.

Experiment [1] addresses T1, Vasoactive intestinal polypeptide receptor 1 (Rattus norvegicus) (UniProt P30083).
T1 sequence (whole entry): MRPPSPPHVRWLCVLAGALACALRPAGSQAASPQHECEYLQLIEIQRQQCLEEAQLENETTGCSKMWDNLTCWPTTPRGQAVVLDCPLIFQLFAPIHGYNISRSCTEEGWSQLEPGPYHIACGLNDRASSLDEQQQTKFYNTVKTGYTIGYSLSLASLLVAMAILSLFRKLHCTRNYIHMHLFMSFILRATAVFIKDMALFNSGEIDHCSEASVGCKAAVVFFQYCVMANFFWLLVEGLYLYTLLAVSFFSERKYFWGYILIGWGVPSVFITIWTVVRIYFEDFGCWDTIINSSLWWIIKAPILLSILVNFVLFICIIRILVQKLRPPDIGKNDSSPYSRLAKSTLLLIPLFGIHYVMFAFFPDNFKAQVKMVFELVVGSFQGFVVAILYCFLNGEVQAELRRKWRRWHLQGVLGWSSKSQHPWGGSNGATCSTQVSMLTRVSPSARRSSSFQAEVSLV
The experiment in a line: Displacement of [125I]VIP from vasoactive intestinal peptide receptor 1 in rat RKE cell membrane after 3 hrs by TopCount assay. It counts as cell membranes. In a few lines:
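Membranes from RKE-VIPR cells, 5 µg/well final, preincubated 10 min at room temperature with wheat germ agglutinin-coated PVT beads in 50 mM HEPES, 5 mM MgCl2, 1 mM CaCl2, 0.1% BSA. IC50 taken from a four-parameter logistic fit after subtracting nonspecific binding, defined with excess VIP.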

The subject of experiment [2] is NCI-H727. The experiment in a line: Cytotoxicity against human NCI-H727 cells expressing VIPR1 in presence of 2% serum. The class given is functional, cell-based. Put shortly:
(§1)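 Cell proliferation in H727, H1299 and Calu6 lines, chosen for high VIPR1 expression. Medium held 2% serum to limit albumin sequestration. Compounds were tested at concentrations up to 10 µM.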

Experiment [3] has as its target T2, Vasoactive intestinal polypeptide receptor 1 (Rattus norvegicus, UniProt P30083).
T2 sequence (P30083 whole entry): T1 sequence (whole entry)
In words: Antagonist activity at vasoactive intestinal peptide receptor 1 in rat RKE cells assessed as inhibition of VIP-induced intracellular cAMP accumulation incubated for 15 mins prior to VIP-stimulation measured after 30 mins by HTRF assay.

Experiment [4] relates to Calu-6. In words: Cytotoxicity against human Calu6 cells expressing VIPR1 in presence of 2% serum. It counts as functional, cell-based. In a few lines: as §1
Experiment [5] deals with NCI-H1299. The experiment in a line: Cytotoxicity against human NCI-H1299 cells expressing VIPR1 in presence of 2% serum. It counts as functional, cell-based. Put shortly:
as §1

In experiment [6] the test system is NCI-H727. In words: Cytotoxicity against human NCI-H727 cells expressing VIPR1 up to 10 uM in presence of 2% serum. The class given is functional, cell-based. In a few lines:
as §1

Experiment [7] has as its system NCI-H1299. The experiment in a line: Cytotoxicity against human NCI-H1299 cells expressing VIPR1 up to 10 uM in presence of 2% serum. It counts as functional, cell-based. In a few lines:
as §1

For experiment [8], the system named is Calu-6. The experiment in a line: Cytotoxicity against human Calu6 cells expressing VIPR1 up to 10 uM in presence of 2% serum. The class given is functional, cell-based. Put shortly: as §1

As to `N#Cc1c(NC(=O)C2CC2)sc2c1CCCC2`, in experiment [1], the outcome was Active. Besides, the outcome in experiment [2], in experiment [4] and in experiment [5] was inactive. For the same molecule, in experiment [3], the half-maximal inhibitory concentration (IC50) is 2700 nM.
For `CC(C)c1cc(C(C)(C)C)cc(-c2ccc3ccccc3c2)c1CO`, the result in experiment [1] was Active. In addition, the outcome in experiment [6], in experiment [7] and in experiment [8] was inactive. Besides, the IC50 in experiment [3] turned out to be 120 nM.
For `COc1ccccc1-c1cc(C(C)(C)C)cc(C(C)C)c1CO`, the result in experiment [1] was Active. For the same molecule, the result in experiment [6], in experiment [7] and in experiment [8] was inactive. Also, in experiment [3], the IC50 was determined as 820 nM.
With `N#Cc1c(NC(=O)CCc2ccccc2)sc2c1CCCC2`, the result in experiment [1] was Active. Besides, the result in experiment [2], in experiment [4] and in experiment [5] was inactive. Also, the IC50 in experiment [3] was found to be 290 nM.
For `Cc1ccccc1-c1cc(C(C)(C)C)cc(C(C)C)c1CO`, in experiment [1], the outcome was Active. In addition, the outcome in experiment [6], in experiment [7] and in experiment [8] was inactive. For the same molecule, in experiment [3], the IC50 was more than 50000 nM.
For `Cc1cccc(CCC(=O)Nc2sc3c(c2C#N)CCCC3)c1`, the result in experiment [1] was Active. In addition, the result in experiment [2], in experiment [4] and in experiment [5] was inactive. In addition, the 50% inhibitory concentration (IC50) in experiment [3] amounted to 750 nM.
For the molecule `N#Cc1c(NC(=O)C2CCCC2)sc2c1CCCC2`, the outcome in experiment [1] was Active. Further, the outcome in experiment [2], in experiment [4] and in experiment [5] was inactive. Moreover, in experiment [3], the IC50 is 470 nM.
For `CC(C)c1cc(C(C)(C)C)cc(-c2ccccc2)c1CO`, the result in experiment [1] was Active. In addition, the outcome in experiment [6], in experiment [7] and in experiment [8] was inactive. In experiment [3], the IC50 amounted to 390 nM.
As to `CC(C)c1cc(C(C)(C)C)cc(-c2cccc(C(F)(F)F)c2)c1CO`, the outcome in experiment [1] was Active. Also, the result in experiment [6], in experiment [7] and in experiment [8] was inactive. The IC50 in experiment [3] is more than 50000 nM.
In the case of `CCC(=O)Nc1sc2c(c1C#N)CCCC2`, the outcome in experiment [1] was Active. The result in experiment [2], in experiment [4] and in experiment [5] was inactive. Also, in experiment [3], the IC50 came to 12000 nM.
As to `N#Cc1c(NC(=O)CC2Cc3ccccc3O2)sc2c1CCCC2` (stereo not given), the outcome in experiment [1] was Active. The outcome in experiment [2], in experiment [4] and in experiment [5] was inactive. In experiment [3], the half-maximal inhibitory concentration (IC50) is 3800 nM.
With `CC(=O)Nc1sc2c(c1C#N)CCCC2`, the result in experiment [1] was Active. Moreover, the outcome in experiment [2], in experiment [4] and in experiment [5] was inactive. Moreover, the IC50 in experiment [3] amounted to 13000 nM.
With `N#Cc1c(NC(=O)CCc2ccc(Cl)cc2)sc2c1CCCC2`, the result in experiment [1] was Active. Besides, the outcome in experiment [2], in experiment [4] and in experiment [5] was inactive. For the same molecule, the half-inhibitory concentration (IC50) in experiment [3] turned out to be 1200 nM.
`COc1cccc(CCC(=O)Nc2sc3c(c2C#N)CCCC3)c1`: in experiment [1], the outcome was Active. The result in experiment [2], in experiment [4] and in experiment [5] was inactive. Further, the IC50 in experiment [3] is 610 nM.
Turning to `CC(C)c1cc(C(C)(C)C)cc(-c2cccc(-c3ccccc3)c2)c1CO`, the outcome in experiment [1] was Active. Besides, the result in experiment [6], in experiment [7] and in experiment [8] was inactive. Moreover, the 50% inhibitory concentration (IC50) in experiment [3] came out at 210 nM.
As for `CC(C)c1cc(C(C)(C)C)cc(-c2cccc3ccccc23)c1CO`, the outcome in experiment [1] was Active. Also, the outcome in experiment [6], in experiment [7] and in experiment [8] was inactive. Besides, in experiment [3], the 50% inhibitory concentration (IC50) stood at 180 nM.
As to `CSc1cccc(-c2cc(C(C)(C)C)cc(C(C)C)c2CO)c1`, the result in experiment [1] was Active. The outcome in experiment [6], in experiment [7] and in experiment [8] was inactive. In addition, the half-maximal inhibitory concentration (IC50) in experiment [3] was 170 nM.
On to `CC(C)c1cc(C(C)(C)C)cc(-c2ccc(-c3ccccc3)cc2)c1CO`, for which, in experiment [1], the result was Active. Moreover, the outcome in experiment [6], in experiment [7] and in experiment [8] was inactive. Further, in experiment [3], the IC50 was found to be 680 nM.
Turning to `N#Cc1c(NC(=O)C2Cc3ccccc3C2)sc2c1CCCC2`, in experiment [1], the result was Active. The result in experiment [2], in experiment [4] and in experiment [5] was inactive. For the same molecule, the half-maximal inhibitory concentration (IC50) in experiment [3] was found to be 17000 nM.
For the molecule `N#Cc1c(NC(=O)COc2ccccc2)sc2c1CCCC2`, the outcome in experiment [1] was Active. Besides, the result in experiment [2], in experiment [4] and in experiment [5] was inactive. Moreover, in experiment [3], the IC50 came out at 9100 nM.
As to `N#Cc1c(NC(=O)Cc2cc3ccccc3[nH]2)sc2c1CCCC2`, the result in experiment [1] was Active. Besides, the outcome in experiment [2], in experiment [4] and in experiment [5] was inactive. Besides, in experiment [3], the IC50 stood at 50000 nM.
With `Cc1ccccc1CCC(=O)Nc1sc2c(c1C#N)CCCC2`, in experiment [1], the outcome was Active. The result in experiment [2], in experiment [4] and in experiment [5] was inactive. In experiment [3], the concentration for half-maximal inhibition (IC50) turned out to be 11000 nM.
On to `N#Cc1c(NC(=O)Cc2cc3ccccc3s2)sc2c1CCCC2`, for which, in experiment [1], the outcome was Active. Further, the result in experiment [2], in experiment [4] and in experiment [5] was inactive. The 50% inhibitory concentration (IC50) in experiment [3] amounted to 1900 nM.
On to `N#Cc1c(NC(=O)Cc2ccccc2)sc2c1CCCC2`, for which, in experiment [1], the outcome was Active. For the same molecule, the outcome in experiment [2], in experiment [4] and in experiment [5] was inactive. Further, the half-inhibitory concentration (IC50) in experiment [3] came to 1600 nM.
Take `COc1ccc(CCC(=O)Nc2sc3c(c2C#N)CCCC3)cc1`: in experiment [1], the result was Active. Moreover, the result in experiment [2], in experiment [4] and in experiment [5] was inactive. Further, in experiment [3], the half-inhibitory concentration (IC50) is 410 nM.
For `Cc1ccc(CCC(=O)Nc2sc3c(c2C#N)CCCC3)cc1`, the outcome in experiment [1] was Active. The outcome in experiment [2], in experiment [4] and in experiment [5] was inactive. Also, in experiment [3], the IC50 is 480 nM.
As for `N#Cc1c(NC(=O)C2CCc3ccccc3C2)sc2c1CCCC2` (stereo not given), the result in experiment [1] was Active. Moreover, the result in experiment [2], in experiment [4] and in experiment [5] was inactive. Moreover, the IC50 in experiment [3] was 12000 nM.
For `N#Cc1c(NC(=O)C2CCC2)sc2c1CCCC2`, the outcome in experiment [1] was Active. Moreover, the outcome in experiment [2], in experiment [4] and in experiment [5] was inactive. The half-inhibitory concentration (IC50) in experiment [3] came to 1800 nM.
As for `CC(C)CC(=O)Nc1sc2c(c1C#N)CCCC2`, in experiment [1], the result was Active. Besides, the outcome in experiment [2], in experiment [4] and in experiment [5] was inactive. Further, the half-maximal inhibitory concentration (IC50) in experiment [3] came out at 1900 nM.
On to `N#Cc1c(NC(=O)C2CCCCC2)sc2c1CCCC2`, for which the outcome in experiment [1] was Active. In addition, the outcome in experiment [2], in experiment [4] and in experiment [5] was inactive. For the same molecule, in experiment [3], the concentration for half-maximal inhibition (IC50) was 470 nM.
Turning to `CC(C)C(=O)Nc1sc2c(c1C#N)CCCC2`, the result in experiment [1] was Active. For the same molecule, the result in experiment [2], in experiment [4] and in experiment [5] was inactive. In experiment [3], the half-inhibitory concentration (IC50) was determined as 3400 nM.
